Test results taken from ChEMBL document CHEMBL4689842, “EUbOPEN Chemogenomics Library wave 1” (2021).

System: Fibroblast
Experiment: Multiplex assay against human fibroblast
Type: toxicity, cell-based
Outline: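 Cells stained live at seeding with Hoechst33342, BioTracker Green Microtubule Cytoskeleton Dye, MitoTracker Red and Annexin V Alexa Fluor 680 were imaged on a CQ1 microscope at 37°C and 5% CO2 after compound addition. Their classification by CellPathfinder machine-learning gating ran from Hoechst high-intensity objects versus normal cells, to healthy, pyknosed or fragmented nuclei among normal cells, to mitotic or apoptotic among pyknosed cells. Tubulin, mitochondrial-mass and membrane-permeability phenotypes are per cents of healthy-nucleus cells.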

[1] = 12 h, 1 µM, compound concentration 1 uM, replicate 1
[2] = 12 h, 1 µM, compound concentration 1 uM, replicate 2
[3] = 12 h, 10 µM, compound concentration 10 uM, replicate 1
[4] = 12 h, 10 µM, compound concentration 10 uM, replicate 2
[5] = 24 h, 1 µM, compound concentration 1 uM, replicate 1
[6] = 24 h, 1 µM, compound concentration 1 uM, replicate 2
[7] = 24 h, 10 µM, compound concentration 10 uM, replicate 1
[8] = 24 h, 10 µM, compound concentration 10 uM, replicate 2

COc1cccc2cc(-c3nc([C@H]4CC[C@H](C(=O)O)CC4)n4ncnc(N)c34)[nH]c12 [OSI-027]
Population Apoptotic (%) [1]: 58%
Population Fragmented Nuclei (%) [1]: 47%
Population Healthy Nuclei (%) [1]: 40%
Population Hoechst High Intensity Objects (%) [1]: 28%
Population Membrane Permeable-Phenotype (%) [1]: 5%
Population Mitochondria Different-Phenotype (%) [1]: 0%
Population Mitotic Cells (%) [1]: 41%
Population Normal (%) [1]: 71%
Population Pyknosed Nuclei (%) [1]: 11%
Population Tubulin-Different-Phenotype (%) [1]: 7%
Total Cell Count [1]: 382
Population Apoptotic (%) [2]: 57%
Population Fragmented Nuclei (%) [2]: 68%
Population Healthy Nuclei (%) [2]: 22%
Population Hoechst High Intensity Objects (%) [2]: 26%
Population Membrane Permeable-Phenotype (%) [2]: 25%
Population Mitochondria Different-Phenotype (%) [2]: 18%
Population Mitotic Cells (%) [2]: 42%
Population Normal (%) [2]: 73%
Population Pyknosed Nuclei (%) [2]: 9%
Population Tubulin-Different-Phenotype (%) [2]: 31%
Total Cell Count [2]: 98
Population Apoptotic (%) [3]: 72%
Population Fragmented Nuclei (%) [3]: 28%
Population Healthy Nuclei (%) [3]: 56%
Population Hoechst High Intensity Objects (%) [3]: 12%
Population Membrane Permeable-Phenotype (%) [3]: 2%
Population Mitochondria Different-Phenotype (%) [3]: 2%
Population Mitotic Cells (%) [3]: 27%
Population Normal (%) [3]: 87%
Population Pyknosed Nuclei (%) [3]: 14%
Population Tubulin-Different-Phenotype (%) [3]: 0%
Total Cell Count [3]: 281
Population Apoptotic (%) [4]: 20%
Population Fragmented Nuclei (%) [4]: 65%
Population Healthy Nuclei (%) [4]: 26%
Population Hoechst High Intensity Objects (%) [4]: 31%
Population Membrane Permeable-Phenotype (%) [4]: 18%
Population Mitochondria Different-Phenotype (%) [4]: 12%
Population Mitotic Cells (%) [4]: 80%
Population Normal (%) [4]: 68%
Population Pyknosed Nuclei (%) [4]: 8%
Population Tubulin-Different-Phenotype (%) [4]: 6%
Total Cell Count [4]: 88
Population Apoptotic (%) [5]: 53%
Population Fragmented Nuclei (%) [5]: 36%
Population Healthy Nuclei (%) [5]: 50%
Population Hoechst High Intensity Objects (%) [5]: 33%
Population Membrane Permeable-Phenotype (%) [5]: 7%
Population Mitochondria Different-Phenotype (%) [5]: 1%
Population Mitotic Cells (%) [5]: 46%
Population Normal (%) [5]: 66%
Population Pyknosed Nuclei (%) [5]: 12%
Population Tubulin-Different-Phenotype (%) [5]: 5%
Total Cell Count [5]: 302
Population Apoptotic (%) [6]: 16%
Population Fragmented Nuclei (%) [6]: 68%
Population Healthy Nuclei (%) [6]: 22%
Population Hoechst High Intensity Objects (%) [6]: 34%
Population Membrane Permeable-Phenotype (%) [6]: 6%
Population Mitochondria Different-Phenotype (%) [6]: 13%
Population Mitotic Cells (%) [6]: 83%
Population Normal (%) [6]: 65%
Population Pyknosed Nuclei (%) [6]: 8%
Population Tubulin-Different-Phenotype (%) [6]: 13%
Total Cell Count [6]: 103
Population Apoptotic (%) [7]: 75%
Population Fragmented Nuclei (%) [7]: 23%
Population Healthy Nuclei (%) [7]: 64%
Population Hoechst High Intensity Objects (%) [7]: 17%
Population Membrane Permeable-Phenotype (%) [7]: 6%
Population Mitochondria Different-Phenotype (%) [7]: 0%
Population Mitotic Cells (%) [7]: 24%
Population Normal (%) [7]: 82%
Population Pyknosed Nuclei (%) [7]: 12%
Population Tubulin-Different-Phenotype (%) [7]: 0%
Total Cell Count [7]: 282
Population Apoptotic (%) [8]: 33%
Population Fragmented Nuclei (%) [8]: 60%
Population Healthy Nuclei (%) [8]: 34%
Population Hoechst High Intensity Objects (%) [8]: 33%
Population Membrane Permeable-Phenotype (%) [8]: 17%
Population Mitochondria Different-Phenotype (%) [8]: 11%
Population Mitotic Cells (%) [8]: 66%
Population Normal (%) [8]: 66%
Population Pyknosed Nuclei (%) [8]: 6%
Population Tubulin-Different-Phenotype (%) [8]: 11%
Total Cell Count [8]: 75
